The text below walks through data of ChEMBL document CHEMBL1137430, “Incorporation of an intramolecular hydrogen-bonding motif in the side chain of 4-aminoquinolines enhances activity against drug-resistant P. falciparum” (J Med Chem, 2006).

Broadly, the IC50 is the concentration that gives 50% inhibition. Read a high IC50 as weaker potency.

In assay [1] the test system is Plasmodium falciparum. Briefly: Antimalarial activity against chloroquine-sensitive Plasmodium falciparum 3D7. The class given is functional, organism-based. In outline: (§1)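 P. falciparum blood-stage cultures at 37 °C under 5% CO2, 5% O2. Samples taken 72 h after drug addition, fixed in 2% paraformaldehyde about 1 h, then stained with 50 nM YOYO-1 in PBS for 24 h in the dark at 4 °C. Percent parasitized RBCs read by flow cytometry against no-drug cultures. Doses 0.1–200 nM in triplicate. IC50 from a variable-slope sigmoidal fit.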

Assay [2] relates to Plasmodium falciparum. The experiment in a line: Antimalarial activity against multidrug-resistant Plasmodium falciparum W2. The class given is functional, organism-based. In outline:
as §1

Turning to `CCCN(CCCNc1ccnc2cc(C)ccc12)Cc1cc([N+](=O)[O-])ccc1O`, the IC50 in the assay on Plasmodium falciparum [1] was 38.8 nM; with Plasmodium falciparum [2], 126 nM.
`CCCN(CCCCNc1ccnc2cc(Cl)ccc12)Cc1cc(O)ccc1O`: the 50% inhibitory concentration (IC50) with Plasmodium falciparum [1] was 2.2 nM; with Plasmodium falciparum [2], 8.9 nM.
On the same counts, the results for `CCCN(CCCCNc1ccnc2cc(Cl)ccc12)Cc1cc(F)ccc1OC` are 1.9 nM and 4.9 nM.
As to `CCCN(CCCCNc1ccnc2cc(Cl)ccc12)Cc1cc(OC)ccc1O`, the IC50 with Plasmodium falciparum [1] is 6.8 nM; with Plasmodium falciparum [2], 27.5 nM.
As to `CCCN(CCCNc1ccnc2cc(Cl)ccc12)Cc1ccccc1O`, the IC50 in the assay on Plasmodium falciparum [1] came out at 0.65 nM; in the assay with Plasmodium falciparum [2], 1.8 nM.
As to `CCCN(CCCCNc1ccnc2cc(Cl)ccc12)Cc1cccs1`, the results for the IC50 in the assay with Plasmodium falciparum [1] and in the assay on Plasmodium falciparum [2] were 7.2 nM and 22 nM, respectively.
The matching figures for `CCCN(CCCNc1ccnc2cc(Cl)ccc12)Cc1ccco1`: 12.2 nM and 33 nM.
The matching figures for `CCCN(CCCCNc1ccnc2cc(Cl)ccc12)Cc1ccco1`: 3.1 nM and 4 nM.
Consider `CCCN(CCCCNc1ccnc2cc(Cl)ccc12)Cc1ccc(C)o1`, for which the IC50 worked out at 7.4 nM with Plasmodium falciparum [1] and 30.2 nM in the assay with Plasmodium falciparum [2].
`CCCN(CCCNc1ccnc2cc(Cl)ccc12)Cc1cccs1`: the IC50 with Plasmodium falciparum [1] was found to be 32.1 nM; with Plasmodium falciparum [2] it was 140 nM.
Consider `CCCN(CCCCNc1ccnc2cc(Cl)ccc12)Cc1cccc(OC)c1O`, for which the figures for the IC50 with Plasmodium falciparum [1] and in the assay on Plasmodium falciparum [2] were 1 nM and 4.3 nM, respectively.
Regarding `CCCN(CCCNc1ccnc2cc(Cl)ccc12)Cc1cccc(F)c1O`, the values for the IC50 with Plasmodium falciparum [1] and with Plasmodium falciparum [2] were 0.98 nM and 2.6 nM, respectively.
Consider `CCCN(CCCCNc1ccnc2cc(Cl)ccc12)Cc1c(F)cccc1OC`, for which the IC50 amounted to 10 nM in the assay on Plasmodium falciparum [1] and 11.2 nM in the assay on Plasmodium falciparum [2].
On the same counts, the results for `CCCN(CCCCNc1ccnc2cc(Cl)ccc12)Cc1cccc2c1OCO2` are 4.2 nM and 23 nM.
`CCCN(CCCNc1ccnc2cc(Cl)ccc12)Cc1cc(F)ccc1OC` displayed an IC50 in the assay on Plasmodium falciparum [1] of 5.2 nM.
In the case of `CCCN(CCCCNc1ccnc2cc(Cl)ccc12)Cc1ccccc1O`, the IC50 with Plasmodium falciparum [1] was determined as 7 nM; in the assay with Plasmodium falciparum [2], 20 nM.
Turning to `CCCN(CCCCNc1ccnc2cc(Cl)ccc12)Cc1ccc(Cl)o1`, the values for the IC50 in the assay with Plasmodium falciparum [1] and in the assay with Plasmodium falciparum [2] were 4.3 nM and 6 nM, respectively.
In the case of `CCCN(CCCNc1ccnc2cc(Cl)ccc12)Cc1cc(O)ccc1O`, the IC50 in the assay on Plasmodium falciparum [1] amounted to 2.9 nM; with Plasmodium falciparum [2] it was 22.5 nM.
Regarding `CCCN(CCCCNc1ccnc2cc(Cl)ccc12)Cc1cccc(F)c1O`, the IC50 stood at 1.4 nM in the assay with Plasmodium falciparum [1] and 4.6 nM in the assay with Plasmodium falciparum [2].
For `CCCN(CCCCNc1ccnc2cc(Cl)ccc12)Cc1cc(OC(F)(F)F)ccc1O`, the IC50 worked out at 2.4 nM in the assay on Plasmodium falciparum [1] and 5.9 nM in the assay with Plasmodium falciparum [2].
